The source of these data is ChEMBL document CHEMBL3414513, “Synthesis and biological evaluation of betulonic acid derivatives as antitumor agents” (Eur J Med Chem, 2015).

What is called IC50 is the concentration needed to halve the response being measured. Lower therefore signals greater potency.

Format in all cases: functional, cell-based
One assay relates to MGC-803. Put plainly: Cytotoxicity against human MGC803 cells after 72 hrs by MTT assay. Particulars: for IC50: MGC-803, 72 h. The method in brief:
(§1)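 Cancer lines grown in RPMI 1640 with 10% heat-inactivated FBS, 37 °C, 5% CO2. Cells trypsinized at 80-90% confluence, seeded at 2×10^3/well overnight, then given compounds (DMSO stocks diluted in medium) at various concentrations for 72 h at 37 °C. Controls: 0.1% DMSO negative, adriamycin positive. MTT (5 mg/ml) added for 4 h, formazan dissolved in SDS 12 h, A595 read. IC50 from dose-response curves.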
Background: Tetrazolium assays rely on reduction of a dye to a coloured formazan, in cell work by metabolically active cells.

Assay [1] in a line: (§2) Cytotoxicity against human PC3 cells after 72 hrs by MTT assay. Conditions: PC-3, 72 h. The gist of the method:
(§3)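 Cells trypsinized at 80-90% confluence, seeded at 2×10^3/well overnight, then given compounds (DMSO stocks diluted in medium) at various concentrations for 72 h at 37 °C. Controls: 0.1% DMSO negative, adriamycin positive. MTT (5 mg/ml) added for 4 h, formazan dissolved in SDS 12 h, A595 read. IC50 from dose-response curves.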

Another assay concerns PC-3. Described as §2. The gist of the method: as §3
A further assay has as its system Bcap37. Put plainly: Cytotoxicity against human Bcap37 cells after 72 hrs by MTT assay. Conditions: for IC50: Bcap37, 72 h. The method in brief:
as §1

A further assay relates to A-375. Put plainly: Cytotoxicity against human A375 cells after 72 hrs by MTT assay. Conditions: for IC50: A-375, 72 h. The gist of the method: as §1
Another assay has as its system MCF7. Briefly: Cytotoxicity against human MCF7 cells after 72 hrs by MTT assay. Particulars: for IC50: MCF7, 72 h. The gist of the method: as §1

In the case of `C=C(C)[C@@H]1CC[C@]2(C(=O)OCCN3CCOCC3)CC[C@]3(C)[C@H](CC[C@@H]4[C@@]5(C)CCC(=O)C(C)(C)[C@@H]5CC[C@]43C)[C@@H]12`, the Activity entry in the assay on MGC-803, in the assay on PC-3, in the assay on Bcap37, in the assay on A-375 and in the assay with MCF7 was “Dose-dependent effect” throughout. The IC50 was determined as 9.4 µM in the assay on MGC-803; 11.3 µM in assay [1]; 8.8 µM with Bcap37; 10.5 µM in the assay on A-375; 10.1 µM in the assay on MCF7.
For `C=C(C)[C@@H]1CC[C@]2(C(=O)OCCCBr)CC[C@]3(C)[C@H](CC[C@@H]4[C@@]5(C)CCC(=O)C(C)(C)[C@@H]5CC[C@]43C)[C@@H]12`, the Activity entry with MGC-803, with PC-3, with Bcap37, in the assay on A-375 and in the assay on MCF7 was “Dose-dependent effect” in each case. The IC50 (in the assay on MGC-803; in assay [1]; in the assay on Bcap37; in the assay on A-375; with MCF7) was above 20 µM throughout.
For `C=C(C)[C@@H]1CC[C@]2(C(=O)OCCN3CCN(C(=O)c4c(Cl)cccc4Cl)CC3)CC[C@]3(C)[C@H](CC[C@@H]4[C@@]5(C)CCC(=O)C(C)(C)[C@@H]5CC[C@]43C)[C@@H]12`, the Activity result in the assay on MGC-803, in the assay with PC-3, in the assay on Bcap37, in the assay on A-375 and in the assay with MCF7 was “Dose-dependent effect” in each case. Besides, the IC50 with MGC-803 is 16.6 µM; in assay [1], 14.1 µM; in the assay with Bcap37 it was above 20 µM; in the assay with A-375 it was 17.4 µM; with MCF7 it was 10.8 µM.
Turning to `C=C(C)[C@@H]1CC[C@]2(C(=O)OCCN3CCN(C(=O)CCCCCCCC)CC3)CC[C@]3(C)[C@H](CC[C@@H]4[C@@]5(C)CCC(=O)C(C)(C)[C@@H]5CC[C@]43C)[C@@H]12`, the Activity entry in the assay with MGC-803, with PC-3, in the assay with Bcap37, with A-375 and in the assay on MCF7 was “Dose-dependent effect” in each case. The IC50 is above 20 µM in the assay with MGC-803; above 20 µM in assay [1]; above 20 µM with Bcap37; above 20 µM with A-375; 17.6 µM with MCF7.
Take `C=C(C)[C@@H]1CC[C@]2(C(=O)OCCN3CCCCC3)CC[C@]3(C)[C@H](CC[C@@H]4[C@@]5(C)CCC(=O)C(C)(C)[C@@H]5CC[C@]43C)[C@@H]12`: the Activity result in the assay on MGC-803, in the assay on PC-3, in the assay with Bcap37, with A-375 and with MCF7 was “Dose-dependent effect” in each case. The IC50 with MGC-803 is 12.5 µM; in assay [1] it was 18.8 µM; in the assay with Bcap37 it was 16.9 µM; with A-375, 17.1 µM; in the assay with MCF7, 16 µM.
On to `COc1cccc2c1C(=O)c1c(O)c3c(c(O)c1C2=O)C[C@@](O)(C(=O)CO)C[C@@H]3O[C@H]1C[C@H](N)[C@H](O)[C@H](C)O1` [DOXORUBICIN], for which the Activity entry with MGC-803, with PC-3, in the assay on Bcap37 and in the assay on A-375 was “Dose-dependent effect” throughout. Further, the IC50 is 1.2 µM in the assay with Bcap37, 1 µM in the assay on A-375 and 1.35 µM in the assay with MCF7.
